The source made the active and inactive calls. The rule behind the calls is not given here.
Key:
[1] = Permeability across human Caco2 cells; assay type: ADME, cell-based; conditions: Caco-2, read-out: permeability
Method in brief: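 Caco-2 monolayer permeability is reported as a class: low <2 × 10^-6 cm/s, medium 2–8 × 10^-6 cm/s, high >8 × 10^-6 cm/s.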

[2] = AUC in mouse at 30 mg/kg, po; assay type: ADME, organism-based; design: dose 30 mg/kg, route oral; conditions: plasma
[3] = molecular target: T1, Serine/threonine-protein kinase B-raf (Homo sapiens, UniProt P15056, V600E); experiment: Inhibition of full-length B-Raf V600E mutant in human MALME-3M cells assessed as reduction in basal ERK1/2 phosphorylation incubated for 1 hr; assay type: cell-based
T1 sequence (P15056 2-766 V600E limits assumed): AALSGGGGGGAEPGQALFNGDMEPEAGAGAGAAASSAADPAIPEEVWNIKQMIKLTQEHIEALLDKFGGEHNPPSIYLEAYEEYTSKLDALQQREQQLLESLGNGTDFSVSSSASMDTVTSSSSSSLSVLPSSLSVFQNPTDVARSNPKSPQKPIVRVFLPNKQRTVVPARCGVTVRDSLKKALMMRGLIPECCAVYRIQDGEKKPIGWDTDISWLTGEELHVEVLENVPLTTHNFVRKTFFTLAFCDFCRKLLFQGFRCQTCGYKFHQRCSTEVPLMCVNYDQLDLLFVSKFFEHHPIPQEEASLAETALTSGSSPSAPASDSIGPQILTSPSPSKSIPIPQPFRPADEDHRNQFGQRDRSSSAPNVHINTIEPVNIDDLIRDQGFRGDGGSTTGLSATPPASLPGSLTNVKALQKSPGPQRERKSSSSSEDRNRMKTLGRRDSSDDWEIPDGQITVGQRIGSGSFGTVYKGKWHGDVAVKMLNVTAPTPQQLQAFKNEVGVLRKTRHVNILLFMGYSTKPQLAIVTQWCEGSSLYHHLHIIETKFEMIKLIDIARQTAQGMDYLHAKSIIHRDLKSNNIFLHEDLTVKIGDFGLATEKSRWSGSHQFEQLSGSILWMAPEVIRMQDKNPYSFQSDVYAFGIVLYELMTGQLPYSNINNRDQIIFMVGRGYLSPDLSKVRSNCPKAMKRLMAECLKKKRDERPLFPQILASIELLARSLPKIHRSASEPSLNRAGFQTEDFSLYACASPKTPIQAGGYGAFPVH

[4] = Oral bioavailability in mouse at 30 mg/kg; assay type: ADME, organism-based; conditions: in vivo
[5] = Volume of distribution in mouse at 2.5 mg/kg, iv; assay type: ADME, organism-based; design: dose 2.5 mg/kg, route intravenous; conditions: in vivo
Method in brief: (§1)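 Mouse intravenous pharmacokinetics at 2.5 mg/kg. Observed clearance is reported in ml/min/kg and volume of distribution in l/kg.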

[6] = Clearance in mouse at 2.5 mg/kg, iv; assay type: ADME, organism-based; design: dose 2.5 mg/kg, route intravenous; conditions: in vivo; method in brief: as §1
[7] = molecular target: T1, Serine/threonine-protein kinase B-raf; experiment: Inhibition of full-length B-Raf V600E mutant assessed as reduction in incorporation of radiolabeled phosphate from [gamma-33P]ATP into FSBA-modified wild-type MEK.
[8] = molecular target: Serine/threonine-protein kinase B-raf (Homo sapiens) (UniProt P15056); experiment: Inhibition of human B-raf at 1 uM in presence of ATP at level equals to ~ Km of ATP
[9] = Antitumor activity against B-Raf V600E mutant expressing human LOX cells xenografted in mouse assessed as tumor growth inhibition at 30 mg/kg, QD from day 1 to day 4 measured on day 8; assay type: functional; conditions: read-out: TGI
Method in brief: (§2)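 Nude mice bearing established LOX (B-Raf V600E) xenografts were dosed at 30 mg/kg once daily on days 1–4, with vehicle controls at 10 ml/kg. Tumor volume was measured on days 1, 3, 5, 8 and 11.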

[10] = Antitumor activity against B-Raf V600E mutant expressing human LOX cells xenografted in mouse assessed as tumor growth inhibition at 30 mg/kg, QD from day 1 to day 4 measured on day 5; assay type: functional; conditions: read-out: TGI; method in brief: as §2
[11] = molecular target: LIM domain kinase 1 (Homo sapiens) (UniProt P53667); experiment: Inhibition of human LIMK1 at 1 uM in presence of ATP at level equals to ~ Km of ATP
[12] = molecular target: RAF proto-oncogene serine/threonine-protein kinase (Homo sapiens) (UniProt P04049); experiment: Inhibition of human C-raf at 1 uM in presence of ATP at level equals to ~ Km of ATP
[13] = Antitumor activity against B-Raf V600E mutant expressing human LOX cells xenografted in mouse assessed as tumor growth inhibition at 30 mg/kg, QD from day 1 to day 4 measured on day 11; assay type: functional; conditions: read-out: TGI; method in brief: as §2
[14] = molecular target: Tyrosine-protein kinase Lck (Homo sapiens) (UniProt P06239); experiment: Inhibition of LCK at 1 uM
Chain of Tyrosine-protein kinase Lck (Homo sapiens) (P06239 2-509 limits assumed): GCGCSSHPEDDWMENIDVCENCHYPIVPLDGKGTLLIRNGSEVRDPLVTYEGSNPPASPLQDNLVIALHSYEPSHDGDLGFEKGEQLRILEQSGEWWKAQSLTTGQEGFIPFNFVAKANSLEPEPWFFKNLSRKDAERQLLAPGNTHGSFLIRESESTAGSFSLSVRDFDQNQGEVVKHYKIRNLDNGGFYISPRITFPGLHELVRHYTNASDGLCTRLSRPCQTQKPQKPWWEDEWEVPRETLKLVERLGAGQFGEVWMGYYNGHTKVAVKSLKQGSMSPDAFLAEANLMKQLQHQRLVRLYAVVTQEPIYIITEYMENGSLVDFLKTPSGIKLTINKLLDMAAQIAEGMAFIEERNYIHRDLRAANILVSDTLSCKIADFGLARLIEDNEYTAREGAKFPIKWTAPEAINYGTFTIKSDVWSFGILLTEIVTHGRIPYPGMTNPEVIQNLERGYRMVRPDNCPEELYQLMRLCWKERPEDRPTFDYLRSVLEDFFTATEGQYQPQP

[15] = molecular target: Tyrosine-protein kinase Fgr (Homo sapiens) (UniProt P09769); experiment: Inhibition of FGR at 1 uM
Chain of Tyrosine-protein kinase Fgr (Homo sapiens) (P09769 2-529 limits assumed): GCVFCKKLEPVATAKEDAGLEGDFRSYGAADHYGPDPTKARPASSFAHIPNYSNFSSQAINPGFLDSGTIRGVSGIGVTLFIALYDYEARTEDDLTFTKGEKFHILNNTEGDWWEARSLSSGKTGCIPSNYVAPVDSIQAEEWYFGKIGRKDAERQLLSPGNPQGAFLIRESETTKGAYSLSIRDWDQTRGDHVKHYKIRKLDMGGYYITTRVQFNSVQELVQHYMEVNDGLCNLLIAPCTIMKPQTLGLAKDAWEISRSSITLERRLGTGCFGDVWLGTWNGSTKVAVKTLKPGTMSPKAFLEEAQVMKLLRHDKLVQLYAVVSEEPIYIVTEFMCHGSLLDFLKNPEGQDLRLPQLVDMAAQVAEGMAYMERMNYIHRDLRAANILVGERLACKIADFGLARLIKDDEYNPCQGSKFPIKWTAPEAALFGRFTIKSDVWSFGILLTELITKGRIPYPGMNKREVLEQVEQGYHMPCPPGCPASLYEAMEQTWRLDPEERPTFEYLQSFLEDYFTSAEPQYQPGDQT

[16] = molecular target: Vascular endothelial growth factor receptor 2 (Homo sapiens) (UniProt P35968); experiment: Inhibition of KDR at 1 uM
Chain of Vascular endothelial growth factor receptor 2 (Homo sapiens) (P35968 whole entry): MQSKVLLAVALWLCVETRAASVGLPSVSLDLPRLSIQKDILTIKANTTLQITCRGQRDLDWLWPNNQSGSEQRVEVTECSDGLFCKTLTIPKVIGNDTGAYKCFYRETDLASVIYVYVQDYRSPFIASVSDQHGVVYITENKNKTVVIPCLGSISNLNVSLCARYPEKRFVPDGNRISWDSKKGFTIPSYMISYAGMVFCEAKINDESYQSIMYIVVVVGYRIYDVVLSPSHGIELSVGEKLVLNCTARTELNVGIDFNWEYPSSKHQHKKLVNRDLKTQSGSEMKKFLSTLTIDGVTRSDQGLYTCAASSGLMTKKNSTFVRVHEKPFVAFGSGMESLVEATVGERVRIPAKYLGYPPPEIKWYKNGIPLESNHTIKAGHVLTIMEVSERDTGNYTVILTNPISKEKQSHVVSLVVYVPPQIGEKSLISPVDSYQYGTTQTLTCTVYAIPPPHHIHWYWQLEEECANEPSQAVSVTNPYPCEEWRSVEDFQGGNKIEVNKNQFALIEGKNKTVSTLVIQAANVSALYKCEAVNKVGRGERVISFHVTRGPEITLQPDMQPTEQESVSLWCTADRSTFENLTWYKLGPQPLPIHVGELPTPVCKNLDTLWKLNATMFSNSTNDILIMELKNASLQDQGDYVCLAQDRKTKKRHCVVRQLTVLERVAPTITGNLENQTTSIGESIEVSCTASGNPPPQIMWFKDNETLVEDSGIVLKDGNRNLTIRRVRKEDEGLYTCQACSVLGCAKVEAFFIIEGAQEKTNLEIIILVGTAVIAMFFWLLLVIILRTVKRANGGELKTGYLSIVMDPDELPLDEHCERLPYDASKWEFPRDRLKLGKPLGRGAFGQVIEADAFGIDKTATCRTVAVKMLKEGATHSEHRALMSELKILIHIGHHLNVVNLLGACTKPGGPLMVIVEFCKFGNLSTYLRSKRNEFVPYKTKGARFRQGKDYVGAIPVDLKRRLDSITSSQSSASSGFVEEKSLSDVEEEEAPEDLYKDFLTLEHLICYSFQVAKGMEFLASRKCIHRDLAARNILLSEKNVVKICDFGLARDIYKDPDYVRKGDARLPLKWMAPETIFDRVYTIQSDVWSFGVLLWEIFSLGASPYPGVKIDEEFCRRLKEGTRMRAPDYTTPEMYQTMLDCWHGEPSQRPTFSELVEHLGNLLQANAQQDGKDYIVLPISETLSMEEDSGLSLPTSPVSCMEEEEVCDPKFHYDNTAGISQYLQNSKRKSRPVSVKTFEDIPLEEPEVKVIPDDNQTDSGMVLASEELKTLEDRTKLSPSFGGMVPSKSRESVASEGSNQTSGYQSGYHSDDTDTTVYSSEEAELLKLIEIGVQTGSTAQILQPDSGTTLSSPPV

[17] = molecular target: Proto-oncogene tyrosine-protein kinase Src (Homo sapiens) (UniProt P12931); experiment: Inhibition of SRC at 1 uM
Chain of Proto-oncogene tyrosine-protein kinase Src (Homo sapiens) (P12931 2-536 limits assumed): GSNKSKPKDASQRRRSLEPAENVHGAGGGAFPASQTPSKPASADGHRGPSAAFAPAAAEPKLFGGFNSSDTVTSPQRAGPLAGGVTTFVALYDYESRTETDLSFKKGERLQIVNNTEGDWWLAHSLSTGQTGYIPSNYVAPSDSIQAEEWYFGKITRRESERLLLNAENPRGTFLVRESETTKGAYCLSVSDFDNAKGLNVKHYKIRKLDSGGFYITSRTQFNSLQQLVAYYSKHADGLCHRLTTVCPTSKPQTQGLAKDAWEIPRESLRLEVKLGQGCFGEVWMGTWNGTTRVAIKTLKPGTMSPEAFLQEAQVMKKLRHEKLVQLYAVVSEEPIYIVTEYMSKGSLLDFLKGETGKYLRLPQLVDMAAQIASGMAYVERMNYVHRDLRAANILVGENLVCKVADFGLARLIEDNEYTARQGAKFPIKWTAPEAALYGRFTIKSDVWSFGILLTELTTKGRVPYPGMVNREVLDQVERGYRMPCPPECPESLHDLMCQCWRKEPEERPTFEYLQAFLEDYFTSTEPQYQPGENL

[18] = molecular target: Tyrosine-protein kinase ABL1 (Homo sapiens) (UniProt P00519); experiment: Inhibition of ABL at 1 uM
Chain of Tyrosine-protein kinase ABL1 (Homo sapiens) (P00519 whole entry): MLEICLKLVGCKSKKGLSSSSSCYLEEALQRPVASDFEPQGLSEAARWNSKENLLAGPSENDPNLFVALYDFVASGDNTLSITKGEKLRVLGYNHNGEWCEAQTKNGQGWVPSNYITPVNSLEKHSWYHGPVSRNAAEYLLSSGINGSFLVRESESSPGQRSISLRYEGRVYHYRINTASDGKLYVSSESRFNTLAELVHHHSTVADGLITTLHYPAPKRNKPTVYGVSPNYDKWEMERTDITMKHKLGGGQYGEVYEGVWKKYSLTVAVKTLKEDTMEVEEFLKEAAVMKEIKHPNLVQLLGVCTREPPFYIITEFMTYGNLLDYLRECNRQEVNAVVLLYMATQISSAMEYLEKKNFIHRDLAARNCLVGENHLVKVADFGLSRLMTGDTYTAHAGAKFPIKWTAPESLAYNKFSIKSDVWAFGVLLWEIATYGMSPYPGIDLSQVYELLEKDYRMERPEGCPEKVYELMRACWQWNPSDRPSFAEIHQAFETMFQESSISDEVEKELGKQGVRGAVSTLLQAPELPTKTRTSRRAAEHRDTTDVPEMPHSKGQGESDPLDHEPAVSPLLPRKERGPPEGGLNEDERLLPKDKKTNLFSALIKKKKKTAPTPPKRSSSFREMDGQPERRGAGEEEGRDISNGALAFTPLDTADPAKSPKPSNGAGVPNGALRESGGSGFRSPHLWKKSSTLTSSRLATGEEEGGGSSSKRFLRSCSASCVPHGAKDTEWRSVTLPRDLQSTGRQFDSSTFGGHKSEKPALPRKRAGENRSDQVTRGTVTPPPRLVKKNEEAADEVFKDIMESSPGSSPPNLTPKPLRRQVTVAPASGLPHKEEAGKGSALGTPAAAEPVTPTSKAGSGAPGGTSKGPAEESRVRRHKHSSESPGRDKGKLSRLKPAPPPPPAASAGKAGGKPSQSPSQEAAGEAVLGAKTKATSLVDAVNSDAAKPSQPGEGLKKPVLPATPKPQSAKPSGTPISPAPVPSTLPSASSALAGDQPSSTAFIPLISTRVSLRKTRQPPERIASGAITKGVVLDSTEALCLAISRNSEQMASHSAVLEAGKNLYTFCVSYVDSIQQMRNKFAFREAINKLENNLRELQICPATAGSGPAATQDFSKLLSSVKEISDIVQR

Compound | IC50 [3] [nM] | IC50 [7] [nM] | also measured
CCCS(=O)(=O)Nc1ccc(C)c(-c2ccc3nc(N)ncc3c2)c1 | > 10000 | 128 | –
CCCS(=O)(=O)Nc1ccc(F)c(-c2cc3cncc(Br)c3cn2)c1F | 469 | 72 | –
CCCS(=O)(=O)Nc1ccc(F)c(-c2ccc3ccncc3n2)c1F | – | 3610 | –
CCCS(=O)(=O)Nc1ccc(F)c(-c2ccc3nc(N)ncc3c2)c1F | 682 | 140 | –
CCCS(=O)(=O)Nc1ccc(F)c(-c2ccc3cc(N)ncc3c2)c1F | – | 549 | –
CCCS(=O)(=O)Nc1ccc(F)c(-c2cc3ccncc3[nH]2)c1F | – | > 10000 | –
CCCS(=O)(=O)Nc1ccc(F)c(-c2ccc3ccncc3c2)c1F | – | 340 | –
CCCS(=O)(=O)Nc1ccc(F)c(-c2ccc3nc(N)ncc3c2)c1 | – | > 10000 | –
CCCS(=O)(=O)Nc1ccc(F)c(-c2cc3cnccc3n(CCc3ccccc3)c2=O)c1F | 1160 | 13 | –

Further lines, with some results ahead:

IC50 [3] [nM] | IC50 [7] [nM] | Compound | also measured
31 | 6 | CCCS(=O)(=O)Nc1ccc(F)c(-c2cc3cnc(NCCO)nc3n(C)c2=O)c1F | Papp [1]: > 8 ×10⁻⁶ cm/s; AUC [2]: 1 µM·h; bioavailability [4]: 18%; Vd [5]: 1 L/kg; clearance [6]: 74 mL/min/kg
41 | – | CCCS(=O)(=O)Nc1ccc(F)c(-c2cc3cnc(NCCCO)nc3n(C)c2=O)c1F | Papp [1]: > 8 ×10⁻⁶ cm/s; AUC [2]: 20 µM·h; Vd [5]: 20 L/kg
27 | 3 | CCCS(=O)(=O)Nc1ccc(F)c(-c2cc3cnc(NCC4CC4)nc3n(C)c2=O)c1F | Papp [1]: > 8 ×10⁻⁶ cm/s; AUC [2]: 133 µM·h; inhibition [8]: Active; inhibition in vivo at 30 mg/kg [9]: 96%; inhibition in vivo at 30 mg/kg [10]: 74%; bioavailability [4]: 33%; inhibition [11]: > 80%; Vd [5]: 0.46 L/kg; clearance [6]: 3 mL/min/kg; inhibition [12]: Active; inhibition in vivo at 30 mg/kg [13]: 97%
93 | 10 | CCCS(=O)(=O)Nc1ccc(F)c(-c2cc3cnc(N)nc3n(C)c2=O)c1F | –
3 | 0.5 | CCCS(=O)(=O)Nc1ccc(F)c(-c2cc3cnc(Nc4cccnc4)nc3n(C)c2=O)c1F | inhibition [14]: > 90%; inhibition [15]: > 90%; inhibition [16]: > 90%; inhibition [17]: > 90%; inhibition [18]: > 90%
445 | 71 | CCCS(=O)(=O)Nc1ccc(F)c(-c2cc3cnccc3c(=O)n2C)c1F | –
703 | 241 | CCCS(=O)(=O)Nc1ccc(F)c(-c2cc3cnccc3cn2)c1F | –
5 | 0.5 | CCCS(=O)(=O)Nc1ccc(F)c(-c2cc3cnc(Nc4ccccc4)nc3n(C)c2=O)c1F | inhibition [14]: > 90%; inhibition [15]: > 90%; inhibition [16]: > 90%; inhibition [17]: > 90%; inhibition [18]: > 90%
1 | 0.4 | CCCS(=O)(=O)Nc1ccc(F)c(-c2cc3cnc(Nc4cnn(C)c4)nc3n(C)c2=O)c1F | inhibition [14]: > 90%; inhibition [15]: > 90%; inhibition [16]: > 90%; inhibition [17]: > 90%; inhibition [18]: > 90%
73 | 15 | CCCS(=O)(=O)Nc1ccc(F)c(-c2cc3cnc(NC4CCOCC4)nc3n(C)c2=O)c1F | –
45 | 9 | CCCS(=O)(=O)Nc1ccc(F)c(-c2cc3cnc(NC)nc3n(C)c2=O)c1F | –
